OX1R antag-1: blocks the human orexin 1 receptor; O43613; OX1R-expressing cells, FRET antagonist read-out; inhibition, % at 6.6 µM; actives 1.8% (n = 330,000); in the data active means inhibition mostly above about 38%, no sharp cut-off; inactive means mostly below about 40%
TAAR1 antagonist: antagonists of human TAAR1. Q96RJ0. CHO RD-HGA16 TAAR1, Fluo-8 calcium fluorescence, antagonist. inhibition, % at 3 µM. actives 1.5% (n = 360,000);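 active means inhibition above a per-plate cutoff, the mean inhibition of test compounds on that plate plus 3 SD, cut at about 49% in these data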
Target sequence (Q96RJ0 whole entry, looked up): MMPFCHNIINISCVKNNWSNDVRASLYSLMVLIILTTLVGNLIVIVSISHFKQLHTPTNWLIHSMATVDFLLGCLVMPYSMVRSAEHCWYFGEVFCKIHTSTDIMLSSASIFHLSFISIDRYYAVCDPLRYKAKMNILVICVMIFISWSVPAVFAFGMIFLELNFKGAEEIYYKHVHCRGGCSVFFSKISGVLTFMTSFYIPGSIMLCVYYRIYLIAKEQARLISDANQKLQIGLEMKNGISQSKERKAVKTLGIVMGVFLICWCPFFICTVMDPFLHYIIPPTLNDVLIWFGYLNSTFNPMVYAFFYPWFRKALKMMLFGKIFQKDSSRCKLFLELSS
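Test system – hTAAR1-expressing CHO RD-HGA16 cells, Gα16-coupled · Reagent – β-PEA at EC80 concentration, post-compound challenge · Compound dosing – 3 µM, single point · Timing – 140 s kinetic read after compound, 140 s after agonist · Detection – Fluo-8 intracellular calcium dye fluorescence, real-time kinetic reads · Control set – DMSO and EC80 PEA controls · Repeats – n of 1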
GalR3 antag: human GalR3 antagonism | O60755 | actives 0.44% (n = 360,000) | AID 651719 | inhibition, % at 3 µM | HEK293 GalR3-CNG cAMP membrane potential fluorescence; galR3 body fused to GalR1 C-terminus;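 active means inhibition above the screen-wide average plus 3 SD, cut at about 13% in these data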;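 further: forskolin and galanin both at EC90 stimulate the cells; cAMP rise reported by CNG channel membrane potential dye signal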
Target sequence (O60755 1-299 limits assumed): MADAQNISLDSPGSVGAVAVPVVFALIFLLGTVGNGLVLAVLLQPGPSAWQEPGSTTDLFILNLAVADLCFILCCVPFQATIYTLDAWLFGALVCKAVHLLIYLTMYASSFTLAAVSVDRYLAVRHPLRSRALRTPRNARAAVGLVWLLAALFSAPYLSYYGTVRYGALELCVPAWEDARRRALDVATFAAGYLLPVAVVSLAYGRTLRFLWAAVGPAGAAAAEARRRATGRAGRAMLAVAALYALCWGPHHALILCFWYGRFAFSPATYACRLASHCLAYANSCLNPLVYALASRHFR
CHO parental Ca: counter-screen: ATP calcium response change in parental CHO cells. parental CHO-K1, ATP-induced calcium, Fluo-8 fluorescence. inhibition, % at 5.6 µM. actives 0.63% (n = 330,000). AID 463079;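 active means inhibition above that plate's mean sample inhibition plus 3 SD, cut at about 26% in these data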
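Test system: untransfected parental CHO cell line; also added: ATP stimulus; dosing: 5.6 µM, single dose; signal: calcium-sensitive Fluo-8 fluorescence; measure: percent inhibition of ATP-evoked calcium rise, normalized to controls; benchmarks: low control ATP plus DMSO, high control DMSO only; replication: one well per compound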
OX1R antag-2: blocks the human orexin 1 receptor; O43613; CHO/OX1R cells, Fluo-8 calcium fluorescence, orexin A; AID 434989; actives 0.43% (n = 330,000); inhibition, % at 5 µM;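 active means inhibition above its plate's threshold, mean inhibition of all tested compounds on the plate plus 3 SD, cut at about 37% in these data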
TAAR1 ag: human TAAR1 agonism | Q96RJ0 | CHO RD-HGA16 TAAR1, Fluo-8 calcium fluorescence; vehicle wells 0%, saturating PEA agonist 100% | activation, % at 3 µM | actives 0.99% (n = 360,000) | AID 624467;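 active means activation above the mean activation of all test compounds in the run plus 3 SD, cut at about 38% in these data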
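Test system: RD-HGA16 (CHO) cells co-expressing Gα16 and hTAAR1 / Benchmarks: DMSO vehicle as 0%, PEA at EC100 as 100% / Repeats: no replicates (n 1) / Measure: % activation from peak over basal fluorescence ratio, DMSO-to-PEA scaled / Timing: 17-24 h plating, Fluo-8 75 min 37 °C, 30 min RT / Technique: kinetic Fluo-8 calcium fluorescence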
Hits are given with their value; - = inactive; . = no result shown. This is a sample that favours compounds with a hit; in the whole collection about 4.2% have one here.

SMILES	OX1R antag-1	TAAR1 antagonist	GalR3 antag	CHO parental Ca	OX1R antag-2	TAAR1 ag
O=C(c1ccc([N+](=O)[O-])o1)N1CCN(Cc2ccccc2)CC1	30	-	-	-	-	-
Cc1ccc(NC(=O)CCNC(=O)c2ccc(Br)cc2)cc1S(=O)(=O)N1CCOCC1	-	-	-	-	-	-
CCOc1ccc(C(=O)OCC(=O)Nc2ccc(SC(F)F)cc2)cc1OCC	-	-	-	25.2	-	-
CCOC(=O)c1cc2c(=O)n3ccccc3nc2n(C(C)C)c1=NC(=O)c1ccncc1	-	-	-	-	-	-
CCOCCCNC(=O)/C=C1\Sc2ccccc2N(Cc2ccccc2F)C1=O	44	-	-	-	-	-
CC(NC(=O)C1CCN(Cc2ccccc2)CC1)c1cccc2ccccc12 (stereo unspecified)	.	-	-	.	.	-
CCC(=O)c1ccc(OCC(=O)OCC(=O)N(CCC#N)c2ccc3c(c2)OCCO3)cc1	-	-	-	44.3	-	-
COc1ccc(N2CCN(C(=O)CN(C)S(=O)(=O)c3cccs3)CC2)cc1	-	-	-	-	-	-
CC(=O)c1ccc(NC(=O)Nc2ccc(Cl)cc2)cc1	-	-	-	-	-	42.4
Cc1cccc2cc(C#N)c(NCc3ccccc3)nc12	-	-	-	-	-	-
O=C(Nc1ccc([N+](=O)[O-])cc1)C1CC1(c1ccccc1)c1ccccc1 (stereo unspecified)	-	54	-	-	-	-
CC(=O)c1ccc(OC(=O)c2ccc(Br)o2)cc1	-	-	-	-	-	-
COC(=O)C1=C(C)N(Cc2ccc(Br)cc2)C(=S)NC1c1ccc(F)cc1 (stereo unspecified)	.	-	-	.	.	-
O=C(C[n+]1ccc(/C=C/c2ccccc2)cc1)c1ccc2c(c1)OCCO2	-	-	-	-	-	44
CCN=C1SC(C(=O)Nc2cc(Cl)cc(Cl)c2)CC(=O)N1CC (stereo unspecified)	-	-	-	-	-	-
CC12CC(c3ccccc3O1)N(C(=O)c1ccc(Br)o1)C(=O)N2c1ccccc1 (stereo unspecified)	-	-	-	-	-	-
CCOC(=O)c1cnc(-n2nc(C)cc2C)nc1NC1CCCC1	-	-	-	43	59	-
COc1cc(/C=C(\C#N)c2nc3ccccc3[nH]2)ccc1OC(=O)c1ccco1	70.7	-	-	-	-	-
COc1ccccc1N1CCN(c2ccc(N3C(=O)CCC3=O)cc2[N+](=O)[O-])CC1	-	-	-	57	-	-
CCCCNC(=O)CCC(=O)NNc1nc2ccccc2c2nc(C)nn12	-	-	-	-	-	-
O=C(O)COc1ccccc1/C=N/Nc1ccc(S(=O)(=O)N2CCOCC2)cc1[N+](=O)[O-]	63	-	-	-	-	-
COc1ccc2oc(=O)c(C(=O)NCC3CCCO3)cc2c1 (stereo unspecified)	61	-	-	-	-	-
FC(F)Sc1ccc(NC(=S)NC2CCCCC2)cc1	42	-	-	-	-	-
CCOC(=O)c1ccccc1NC(=O)C1=COCCO1	-	-	-	-	-	-
CC(=O)c1cccc(NC(=O)CCS(=O)(=O)c2cccc3nonc23)c1	58	-	-	-	-	-
SMILES	OX1R antag-1	TAAR1 antagonist	GalR3 antag	CHO parental Ca	OX1R antag-2	TAAR1 ag
CCOC(=O)C1=C(C)Nc2ccccc2S1	-	-	-	-	-	-
CCc1cccc2c(C(=O)COC(=O)C3=NNC(=O)CC3)c[nH]c12	-	-	-	-	-	-
CCOC(=O)c1oc2ccccc2c1COC(=O)CNC(=O)c1ccccc1OC	68	-	-	-	-	-
Cc1nn(-c2ccccc2)c(N)c1N=Nc1cccnc1	54	-	-	-	-	-
Cc1ccc([C@H]2C(C(=O)O)=CC[C@@H](c3ccc(C)cc3)N2S(=O)(=O)c2ccc(C)cc2)cc1	41	-	-	-	-	-
COc1ccc(NC(=O)/C=C/c2cc(Br)ccc2OC)cc1	83.0	-	-	-	-	-
O=C(CC1C(=O)NCCN1Cc1c(F)cccc1Cl)NCCCN1CCCC1=O (stereo unspecified)	-	-	-	-	-	-
CCOC(=O)c1ccc(Nc2nc(C(=O)OCC)nc3ccccc23)cc1	-	-	-	-	-	-
O=C(N/N=C/c1ccc([N+](=O)[O-])o1)c1ccc(NS(=O)(=O)c2cccs2)cc1	45.0	-	-	-	-	-
Cc1c(Br)ccc(NC(=O)Cn2nc(-c3cccs3)ccc2=O)c1C	55	-	-	-	-	-
COc1ccccc1CNC(=O)COC(=O)c1c[nH]c2ccccc12	.	-	-	.	.	-
COc1ccccc1NC(=O)COC(=O)c1cc(C)nc2ccccc12	43	-	-	-	-	-
NS(=O)(=O)c1ccc(NN=C2CCCCC2)c([N+](=O)[O-])c1	73	-	-	-	-	-
O=C(COC(=O)/C=C/c1ccc(C(F)(F)F)cc1)Nc1ccc2[nH]c(=O)[nH]c2c1	.	-	-	.	.	-
Cc1ccc(C(C)C)cc1NC(=O)Nc1ccc([N+](=O)[O-])cc1	-	-	-	55.4	-	-
CCOc1cc(CNC(=O)CCCn2c(=O)c3cccn3c3cccnc32)cc(OCC)c1OCC	68	-	-	-	-	-
O=C(Nc1ccccc1N1CCCCC1)C1CCN(S(=O)(=O)c2ccccc2C(F)(F)F)CC1	-	-	-	-	-	-
CCOC(=O)c1ccc2c(c1)n(CC)c(/C=C/N(C)c1ccccc1)[n+]2CC	-	-	-	-	-	-
O=C(O)/C=C/C(=O)NCc1ccccc1	-	-	-	-	-	-
COc1ccccc1CN1CC(=O)N2CSC[C@H]2C1=O	-	-	-	-	-	-
CCn1c(SCc2nc3scc(-c4ccccc4)c3c(=O)[nH]2)nnc1-c1cccs1	56	-	-	-	-	-
COc1ccc(S(=O)(=O)N2CCN(C(=O)C3COc4ccccc4O3)CC2)cc1 (stereo unspecified)	-	-	-	-	-	-
CC(C)(C)NC(=S)N1CCC(C(=O)c2ccc(F)cc2)CC1	-	-	-	-	-	-

Source: PubChem (The Scripps Research Institute Molecular Screening Center)
